Assay results collected from several papers.
Protocols differ between the studies behind these lines.
Cell line: CCRF-CEM
Observed: cell growth or viability

O=C1C(=Cc2ccc(F)c(F)c2)CN(C(=O)C(Cl)Cl)CC1=Cc1ccc(F)c(F)c1
CC50 (imaging; 24 h): 0.0993 µM

COc1ccc(C(=O)/C=C/c2cccc(Cl)c2Cl)cc1S(N)(=O)=O
inhibition (SRB; 10 µM): 99%

O=C(CN1C(=O)SC(=Cc2ccccn2)C1=O)Nc1nc2ccccc2s1
CC50 (MTT; 48 h): 11.9 µM

COc1cc(-c2cn(-c3cc(=O)oc4ccc(Cl)cc34)nn2)cc(OC)c1OC
CC50 (48 h): 37.2 µM

O=C1C(=Cc2ccc(Cl)c(Cl)c2)CN(C(=O)C(Cl)Cl)CC1=Cc1ccc(Cl)c(Cl)c1
CC50 (imaging; 24 h): 0.0932 µM

COc1cccc(Oc2ccccc2NC(=O)CNC(=O)c2cccc3ccccc23)c1
GI50 (SRB; 48 h): 363 nM

COc1ccc(C(=O)/C=C/c2ccc3ccccc3c2)cc1S(N)(=O)=O
GI50 (SRB; 48 h): 2600 nM

COc1ccc(-c2cn(-c3cc(=O)oc4ccc(Br)cc34)nn2)cc1
CC50 (48 h): 9.8 µM
